Results from PMC7509213 (iScience, 2020).
Like-named read-outs stand apart in the source and are kept apart here.

Tests used:
RPB1 subunit of RNAPII [1] = assay: RPB1 degradation in PC3 cells under hypoxia; type: cell-based, human; settings: PC3, 10 μM, 1% O2
PC3 cells = assay: PC3 proliferation under hypoxia or normoxia; type: cell-based, human; settings: for IC50: Homo sapiens, PC-3, 48 h
Procedure, shortened: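 PC3 cells seeded at 5,000/well and held at 1% O2 in a humidified chamber at 37°C for 48 h (normoxia 20% O2) before 48 h exposure to test compound. A 1 μCi [3H]-thymidine pulse per well was given for 6 h, then cells were harvested onto glass-fibre filters for scintillation counting. Proliferation is relative to DMSO, mean ± SEM, n = 3, and IC50 values were derived from these curves.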

XPB = biological target: T1, XPB (Homo sapiens, UniProt P19447); assay: XPB degradation in cells; type: cell-based; settings: 10 μM, western blot
T1 sequence (P19447 1-782): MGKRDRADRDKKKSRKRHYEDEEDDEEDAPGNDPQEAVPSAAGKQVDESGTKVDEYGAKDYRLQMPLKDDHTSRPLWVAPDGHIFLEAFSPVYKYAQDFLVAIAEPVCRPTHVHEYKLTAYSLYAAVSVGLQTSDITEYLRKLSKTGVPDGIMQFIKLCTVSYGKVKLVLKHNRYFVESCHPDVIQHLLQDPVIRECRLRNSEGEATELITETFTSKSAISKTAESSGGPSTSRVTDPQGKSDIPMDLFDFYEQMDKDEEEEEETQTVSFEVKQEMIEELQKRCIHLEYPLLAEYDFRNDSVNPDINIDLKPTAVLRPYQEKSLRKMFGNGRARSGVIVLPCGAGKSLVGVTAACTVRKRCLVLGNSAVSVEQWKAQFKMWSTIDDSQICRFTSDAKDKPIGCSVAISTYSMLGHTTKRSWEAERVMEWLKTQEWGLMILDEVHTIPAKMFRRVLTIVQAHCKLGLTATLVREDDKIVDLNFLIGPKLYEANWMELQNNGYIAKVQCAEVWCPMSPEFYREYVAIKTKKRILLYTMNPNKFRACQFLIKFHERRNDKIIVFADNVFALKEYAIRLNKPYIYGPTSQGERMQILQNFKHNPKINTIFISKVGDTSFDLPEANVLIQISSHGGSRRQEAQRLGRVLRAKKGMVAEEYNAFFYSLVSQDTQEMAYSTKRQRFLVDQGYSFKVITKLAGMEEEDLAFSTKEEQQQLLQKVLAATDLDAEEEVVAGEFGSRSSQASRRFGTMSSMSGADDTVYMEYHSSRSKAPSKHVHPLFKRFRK

RPB1 subunit of RNAPII [2] = assay: RPB1 degradation in HeLa cells; type: cell-based, human
[3] = lethal case dosed with 18 mg/m^2 F60008; ref Kitzen et al., 2009; cited from earlier work
TFIIH = TFIIH (Homo sapiens, UniProt P19447); assay: DNA-dependent ATPase activity assay of purified TFIIH; type: biochemical; settings: 200 nM
Procedure, shortened: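 Purified TFIIH, DNA-dependent ATPase assay. It was started with TFIIH, run for 2 h, and stopped with EDTA. Mixture was spotted on PEI-cellulose TLC and developed in 0.5 M LiCl/1 M HCOOH. Released 32Pi was quantified by phosphorimaging relative to DMSO, mean ± SE, n = 3.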

RPB1 subunit of RNAPII [4] = assay: RPB1 degradation in C342T XPB knock-in cells; type: cell-based, human; settings: 1μM

O=C(Oc1cccc(F)c1OC(=O)c1cccc(O)c1)c1cccc(O)c1 [WZB117, 2-Fluoro-6-(m-hydroxybenzoyloxy) phenyl m-hydroxybenzoate]
effect on RNAPII degradation triggered by 3 μM G-2 and hypoxia (RPB1 subunit of RNAPII [1]): antagonizes

COc1cccc2c1C(=O)c1c(O)c3c(c(O)c1C2=O)C[C@@](O)(C(=O)CO)C[C@@H]3O[C@H]1C[C@H](N)[C@H](O)[C@H](C)O1 [doxorubicin]
potency under hypoxia versus normoxia (PC3 cells; PC3, 1% O2 vs 20% O2): decreased

CC(=O)S[C@@H]1CC2=CC(=O)CC[C@]2(C)[C@H]2CC[C@@]3(C)[C@@H](CC[C@@]34CCC(=O)O4)[C@H]12 [spironolactone]
degradation of XPB (XPB): caused degradation of the majority of XPB
effect on RPB1 degradation induced by G-2 (RPB1 subunit of RNAPII [2]; 10 μM SP combined with 1 μM G-2): rescued RPB1 from degradation
stability of RPB1 (RPB1 subunit of RNAPII [2]; HeLa, 10 μM): no effect

CC(C)[C@]12O[C@H]1[C@@H]1O[C@]13[C@]1(O[C@H]1C[C@H]1C4=C(CC[C@@]13C)C(=O)OC4)[C@@H]2O [triptolide, (1S,2S,4S,5S,7R,8R,9S,11S,13S)-8-hydroxy-1-methyl-7-propan-2-yl-3,6,10,16 tetraoxaheptacyclo[11.7.0.0^2,4.0^2,9.0^5,7.0^9,11.0^14,18] icos-14(18)-en-17-one]
Maximum serum levels [3]: 58.5 ng/mL
IC50 (PC3 cells; read-out: IC50, PC3 proliferation under hypoxia): 1.5 nM
IC50 (PC3 cells; read-out: IC50, PC3 proliferation under normoxia): 4.5 nM
fold enhancement of anti-proliferative effect (IC50) during hypoxia (PC3 cells; PC3, hypoxia vs normoxia): three-fold
effect size during hypoxia (PC3 cells; hypoxic PC3 cells): 0.71
ATPase activity of TFIIH (TFIIH): nearly completely inhibited

α-amanitin
degradation of Rpb1 in C342T XPB isogenic cell line (RPB1 subunit of RNAPII [4]): induced the degradation of Rpb1
